Experiments:
Assay type in all cases: functional
Details in all cases: read-out: GI
[1] = system: Candida albicans; experiment: Antifungal activity against Candida albicans 90028 assessed as growth inhibition at 1 ug/ml by CLSI M27-A3 method
In short: (§1)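 CLSI M27-A3 broth microdilution in RPMI, read after 48 h. Strains pre-grown 18 h in YEPD at 30°C. Final inoculum 0.5×10^2–2.5×10^3 cells/ml. Two-fold dilutions in RPMI came from a 1600 µg/ml stock in water with 9% DMSO; final DMSO was 0.09%. OD405 read, % inhibition = 100 − (CTW−SCW)/(GCW−SCW). Triplicate on three occasions, mean±SD.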

[2] = system: Candida albicans; experiment: Antifungal activity against Candida albicans CAI4 expressing delta-cph1 gene assessed as growth inhibition at 1 ug/ml by CLSI M27-A3 method; in short: as §1
[3] = system: Candida albicans; experiment: Antifungal activity against Candida albicans CAI4 expressing delta-cph1 (CPH1) gene assessed as growth inhibition at 1 ug/ml by CLSI M27-A3 method; in short: as §1
[4] = system: Candida albicans; experiment: Antifungal activity against Candida albicans CAI4 expressing delta-efg1 gene assessed as growth inhibition at 1 ug/ml by CLSI M27-A3 method
In short: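 CLSI M27-A3 broth microdilution in RPMI. Final inoculum 0.5×10^2 to 2.5×10^3 cells/ml. Seven two-fold concentrations from 0.25 to 16 µg/ml, with DMSO held at 0.09% (v/v) in all wells. Compound-free growth controls and sterility controls are run for each strain. […] Triplicate on three occasions.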

[5] = system: Candida albicans; experiment: Antifungal activity against Candida albicans CAI4 expressing delta-efg1 (EFG1) gene assessed as growth inhibition at 1 ug/ml by CLSI M27-A3 method; in short: as §1
[6] = system: Candida albicans; experiment: Antifungal activity against Candida albicans CAI4 expressing delta-cph1/delta-efg1 gene assessed as growth inhibition at 1 ug/ml by CLSI M27-A3 method; in short: as §1
[7] = system: Candida albicans; experiment: Antifungal activity against Candida albicans CAI4 expressing delta-cph1/delta-efg1 (EFG1) gene assessed as growth inhibition at 1 ug/ml by CLSI M27-A3 method; in short: as §1

Measured: inhibition of growth at 1 µg/mL

C[C@@H]1[C@H](O)[C@@H](C)/C=C/C=C/C=C/C=C/C=C/C=C/C=C/[C@H](O[C@@H]2O[C@H](C)[C@@H](O)[C@H](N)[C@@H]2O)C[C@@H]2O[C@](O)(C[C@@H](O)C[C@@H](O)[C@H](O)CC[C@@H](O)C[C@@H](O)CC(=O)O[C@H]1C)C[C@H](O)[C@H]2C(=O)O [AMPHOTERICIN B]
100%: all assays above
